Source: ChEMBL document CHEMBL5223179, “Phenyl Dihydrouracil: An Alternative Cereblon Binder for PROTAC Design” (ACS Med Chem Lett, 2023)
Calls of active or inactive are those of the source. The calls are words filed in the database; no cut-off is given here.

Experiments:
[1] = Metabolic stability in mouse liver microsomes assessed as clearance measured upto 240 mins in presence of NADPH regenerating system by LC-MS/MS analysis; assay type: ADME, Microsome; settings: 4 h
KOPTK1 [2] = assay: Cytotoxicity against human KOPT-K1 cells incubated for 24 hrs by Celltiter-Glo assay; assay type: functional; settings: read-out: LC50 (the source's name)
Procedure, shortened: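 KOPT-K1 human T-ALL cells exposed to compound for 24 h. Viability read by CellTiter-Glo luminescence. LC50 derived from concentration-response curves.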

[3] = target: T1, Tyrosine-protein kinase Lck (Homo sapiens, UniProt P06239); assay: Induction of LCK degradation in human KOPT-K1 cells assessed as maximum degradation after 4 hrs by immunoblotting analysis relative to control; assay type: cell-based
Procedure, shortened: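 KOPT-K1 cells were treated with increasing concentrations of compound for 4 h. Endogenous LCK was assessed by immunoblot. Degradation was calculated from quantified band intensities, and DC50 from the average of three independent experiments.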
Target sequence in this assay (P06239 2-509 limits assumed): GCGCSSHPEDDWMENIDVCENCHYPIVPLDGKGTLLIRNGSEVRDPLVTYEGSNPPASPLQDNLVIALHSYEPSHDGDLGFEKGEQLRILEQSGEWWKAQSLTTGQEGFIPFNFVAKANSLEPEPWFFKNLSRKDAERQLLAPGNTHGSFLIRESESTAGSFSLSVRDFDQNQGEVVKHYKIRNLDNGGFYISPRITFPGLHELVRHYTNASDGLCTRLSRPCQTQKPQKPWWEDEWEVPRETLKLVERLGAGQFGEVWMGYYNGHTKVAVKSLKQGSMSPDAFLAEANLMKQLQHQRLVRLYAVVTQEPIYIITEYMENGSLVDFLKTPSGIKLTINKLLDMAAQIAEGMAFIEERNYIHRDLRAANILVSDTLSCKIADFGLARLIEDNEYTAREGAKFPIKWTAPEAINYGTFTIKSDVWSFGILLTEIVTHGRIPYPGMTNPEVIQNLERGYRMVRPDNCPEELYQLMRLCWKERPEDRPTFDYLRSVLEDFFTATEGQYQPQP

[4] = target: DNA-binding protein Ikaros (Homo sapiens) (UniProt Q13422); assay: Induction of IKZF1 degradation in human KOPT-K1 cells upto 100 nM incubated for 4 hrs by immunoblotting analysis; assay type: cell-based
DNA-binding protein Ikaros (Homo sapiens), sequence (Q13422 whole entry): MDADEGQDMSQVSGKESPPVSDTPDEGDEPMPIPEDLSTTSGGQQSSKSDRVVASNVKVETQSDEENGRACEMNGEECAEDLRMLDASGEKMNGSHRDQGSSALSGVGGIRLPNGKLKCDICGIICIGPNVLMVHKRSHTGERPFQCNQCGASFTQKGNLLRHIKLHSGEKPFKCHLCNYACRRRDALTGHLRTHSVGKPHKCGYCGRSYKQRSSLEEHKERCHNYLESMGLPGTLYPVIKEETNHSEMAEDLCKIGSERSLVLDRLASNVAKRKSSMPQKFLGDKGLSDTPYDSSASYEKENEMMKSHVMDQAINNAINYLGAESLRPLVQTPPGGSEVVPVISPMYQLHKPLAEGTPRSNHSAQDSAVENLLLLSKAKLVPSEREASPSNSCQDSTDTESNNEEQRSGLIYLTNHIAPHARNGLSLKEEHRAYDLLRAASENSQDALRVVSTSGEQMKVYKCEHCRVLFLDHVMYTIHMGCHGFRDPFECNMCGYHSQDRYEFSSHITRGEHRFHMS
Procedure, shortened: (§1)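 KOPT-K1 cells were treated with compound at concentrations up to 100 nM. Endogenous GSPT1, IKZF1 and CK1α abundance was assessed by immunoblotting.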

[5] = target: Casein kinase I isoform alpha (Homo sapiens) (UniProt P48729); assay: Induction of CK1alpha degradation in human KOPT-K1 cells upto 100 nM incubated for 4 hrs by immunoblotting analysis; assay type: cell-based; procedure, shortened: as §1
Casein kinase I isoform alpha (Homo sapiens), sequence (P48729 2-337 limits assumed): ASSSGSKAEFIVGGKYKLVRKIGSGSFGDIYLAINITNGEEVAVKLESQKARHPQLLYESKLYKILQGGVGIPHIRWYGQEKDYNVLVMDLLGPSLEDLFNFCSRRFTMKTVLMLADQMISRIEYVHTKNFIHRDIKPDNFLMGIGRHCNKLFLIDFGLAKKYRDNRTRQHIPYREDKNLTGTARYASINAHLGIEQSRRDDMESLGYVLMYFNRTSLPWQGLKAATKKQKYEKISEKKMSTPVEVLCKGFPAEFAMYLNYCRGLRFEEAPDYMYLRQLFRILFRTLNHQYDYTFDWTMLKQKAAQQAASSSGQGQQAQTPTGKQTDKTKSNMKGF

[6] = target: Eukaryotic peptide chain release factor GTP-binding subunit ERF3A (Homo sapiens) (UniProt P15170); assay: Induction of GSPT1 degradation in human KOPT-K1 cells upto 100 nM incubated for 4 hrs by immunoblotting analysis; assay type: cell-based; procedure, shortened: as §1
Eukaryotic peptide chain release factor GTP-binding subunit ERF3A (Homo sapiens), sequence (P15170 whole entry): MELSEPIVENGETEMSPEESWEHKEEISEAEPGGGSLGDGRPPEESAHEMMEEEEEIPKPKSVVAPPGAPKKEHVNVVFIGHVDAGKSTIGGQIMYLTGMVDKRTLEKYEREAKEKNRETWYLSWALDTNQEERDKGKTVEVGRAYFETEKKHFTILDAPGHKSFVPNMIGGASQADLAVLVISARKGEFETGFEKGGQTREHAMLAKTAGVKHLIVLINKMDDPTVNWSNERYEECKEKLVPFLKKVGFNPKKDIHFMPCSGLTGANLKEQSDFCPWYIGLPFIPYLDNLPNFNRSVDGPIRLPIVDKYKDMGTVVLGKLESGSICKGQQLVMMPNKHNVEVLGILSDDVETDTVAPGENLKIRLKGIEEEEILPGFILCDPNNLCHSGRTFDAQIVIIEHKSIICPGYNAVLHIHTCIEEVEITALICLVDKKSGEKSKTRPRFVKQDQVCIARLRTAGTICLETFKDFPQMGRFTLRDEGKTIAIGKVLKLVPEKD

[7] = Permeability in human Caco-2 cells after 2 hrs by UPLC/MS analysis; assay type: ADME, cell-based; settings: caco-2, 2 h
[8] = target: T1, Tyrosine-protein kinase Lck; assay: Induction of HiBiT-tagged LCK degradation in human KOPT-K1 cells after 4 hrs by microplate reader analysis; assay type: cell-based
Target sequence in this assay (P06239 whole entry): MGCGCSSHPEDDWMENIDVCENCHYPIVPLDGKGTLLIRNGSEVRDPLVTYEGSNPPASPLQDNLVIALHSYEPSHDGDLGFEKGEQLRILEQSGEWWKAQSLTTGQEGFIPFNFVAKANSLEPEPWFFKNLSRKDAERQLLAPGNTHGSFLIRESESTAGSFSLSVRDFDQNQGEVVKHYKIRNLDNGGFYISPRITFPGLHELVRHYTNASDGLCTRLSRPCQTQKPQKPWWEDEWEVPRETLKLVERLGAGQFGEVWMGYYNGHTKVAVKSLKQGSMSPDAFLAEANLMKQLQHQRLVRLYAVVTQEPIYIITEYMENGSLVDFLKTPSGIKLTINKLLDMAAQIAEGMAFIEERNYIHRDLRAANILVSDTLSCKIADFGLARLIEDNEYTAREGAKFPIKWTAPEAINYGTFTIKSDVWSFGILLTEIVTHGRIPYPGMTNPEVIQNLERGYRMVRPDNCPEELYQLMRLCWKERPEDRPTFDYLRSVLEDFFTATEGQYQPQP

[9] = Metabolic stability in mouse liver microsomes assessed as half life measured upto 240 mins in presence of NADPH regenerating system by LC-MS/MS analysis; assay type: ADME, Microsome
[10] = target: Protein cereblon/DNA damage-binding protein 1 (Homo sapiens, UniProt Q96SW2); assay: Displacement of Cy5-O-Len from 6His-tagged CRBN/DDB1 (unknown origin) incubated for 1 hr under dark condition by fluorescence polarization assay; assay type: protein assay
Protein cereblon/DNA damage-binding protein 1, sequence (Q96SW2 whole entry): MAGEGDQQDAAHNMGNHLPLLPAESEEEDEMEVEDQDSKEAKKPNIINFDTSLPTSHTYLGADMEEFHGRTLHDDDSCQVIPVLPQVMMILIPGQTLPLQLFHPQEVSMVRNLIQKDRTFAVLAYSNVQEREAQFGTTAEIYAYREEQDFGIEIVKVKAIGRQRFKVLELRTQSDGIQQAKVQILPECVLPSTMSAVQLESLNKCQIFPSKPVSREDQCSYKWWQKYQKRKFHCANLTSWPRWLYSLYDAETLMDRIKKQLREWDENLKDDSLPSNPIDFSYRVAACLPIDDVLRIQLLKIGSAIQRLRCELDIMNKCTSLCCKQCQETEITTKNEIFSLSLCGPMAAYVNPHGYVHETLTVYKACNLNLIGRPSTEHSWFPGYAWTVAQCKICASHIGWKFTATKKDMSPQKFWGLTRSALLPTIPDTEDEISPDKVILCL
Protein cereblon/DNA damage-binding protein 1, sequence (Q16531 whole entry, further chain): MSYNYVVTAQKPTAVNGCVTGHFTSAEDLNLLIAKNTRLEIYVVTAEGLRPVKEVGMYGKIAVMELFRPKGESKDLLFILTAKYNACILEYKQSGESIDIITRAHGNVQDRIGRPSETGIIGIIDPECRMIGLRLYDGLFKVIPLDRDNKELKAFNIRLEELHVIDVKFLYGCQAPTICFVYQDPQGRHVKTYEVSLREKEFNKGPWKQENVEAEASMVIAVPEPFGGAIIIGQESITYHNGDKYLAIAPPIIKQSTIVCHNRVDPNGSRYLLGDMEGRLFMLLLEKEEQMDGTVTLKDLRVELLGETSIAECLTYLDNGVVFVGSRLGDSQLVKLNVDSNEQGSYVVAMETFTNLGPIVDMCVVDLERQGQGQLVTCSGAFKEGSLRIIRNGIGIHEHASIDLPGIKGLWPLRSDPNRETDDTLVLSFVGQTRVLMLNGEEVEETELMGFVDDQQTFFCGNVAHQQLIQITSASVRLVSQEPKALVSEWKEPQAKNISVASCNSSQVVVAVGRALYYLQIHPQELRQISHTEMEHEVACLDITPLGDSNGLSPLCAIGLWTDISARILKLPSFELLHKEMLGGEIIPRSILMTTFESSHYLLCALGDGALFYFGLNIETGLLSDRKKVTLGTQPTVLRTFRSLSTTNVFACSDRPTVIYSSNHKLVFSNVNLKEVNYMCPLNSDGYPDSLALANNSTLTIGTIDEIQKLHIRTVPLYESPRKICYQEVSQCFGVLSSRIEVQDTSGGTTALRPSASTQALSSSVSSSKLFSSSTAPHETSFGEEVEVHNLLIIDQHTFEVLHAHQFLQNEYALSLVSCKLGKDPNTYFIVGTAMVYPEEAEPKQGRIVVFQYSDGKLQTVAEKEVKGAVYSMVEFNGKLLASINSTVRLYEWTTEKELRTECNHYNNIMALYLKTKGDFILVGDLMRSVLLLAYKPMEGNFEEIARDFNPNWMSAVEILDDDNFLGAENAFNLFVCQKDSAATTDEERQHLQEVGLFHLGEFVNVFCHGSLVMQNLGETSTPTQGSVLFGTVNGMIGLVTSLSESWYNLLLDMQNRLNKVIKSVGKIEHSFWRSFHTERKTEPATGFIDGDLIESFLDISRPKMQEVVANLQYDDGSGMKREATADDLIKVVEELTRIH

[11] = target: Eukaryotic peptide chain release factor GTP-binding subunit ERF3A (Homo sapiens) (UniProt P15170); assay: Induction of HiBiT-tagged GSPT1 degradation in HEK293T cells upto 10 uM incubated for 4 hrs; assay type: cell-based
Procedure, shortened: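 HiBiT-tagged GSPT1 in HEK293T cells was measured after compound exposure at concentrations up to 10 μM.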

KOPTK1 [12] = assay: Cytotoxicity against human KOPT-K1 cells incubated for 72 hrs by Celltiter-Glo assay; assay type: functional; settings: for CC50: read-out: LC50 (the source's name)
Procedure, shortened: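 Human T-ALL KOPT-K1 cells treated with compounds for 72 h. Viability measured by CellTiter-Glo. LC50 fitted from dose-response data, reported as the mean of three independent experiments ± SD.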

[13] = Chemical stability of compound in human KOPT-K1 cell culture media assessed as half life incubated upto 48 hrs; assay type: physicochemical
Procedure, shortened: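 Compound stability followed in KOPT-K1 cell culture medium over time; half-life derived from the remaining compound.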

[14] = target: T1, Tyrosine-protein kinase Lck; assay: Induction of LCK degradation in human KOPT-K1 cells after 4 hrs by immunoblotting analysis; assay type: cell-based
Target sequence in this assay (P06239 whole entry): as the sequence (P06239 whole entry) above

Compound	Stability [1]	CC50 (KOPTK1 [2]) [nM]	permeability [7]	DC50 [8] [nM]	T1/2 [13] [h]	further results
Cc1nc(Nc2ncc(C(=O)Nc3c(C)cccc3Cl)s2)cc(N2CCN(CCCC(=O)N3CCN(c4ccc(N5CCC(=O)NC5=O)cc4)CC3)CC2)n1	Unstable	37	Impermeable	–	–	Emax [3]: 98.4%; Activity [4]: inactive; Activity [5]: inactive; Activity [6]: inactive
Cc1nc(Nc2ncc(C(=O)Nc3c(C)cccc3Cl)s2)cc(N2CCN(CCCC(=O)N3CCN(c4ccc(C5CCC(=O)NC5=O)cc4)CC3)CC2)n1 (stereo not drawn)	Unstable	0.005	Impermeable	8	–	–
Cc1nc(Nc2ncc(C(=O)Nc3c(C)cccc3Cl)s2)cc(N2CCN(CCO)CC2)n1.O [DASATINIB]	–	–	–	–	–	half-life [9]: 0.82 h
Cc1nc(Nc2ncc(C(=O)Nc3c(C)cccc3Cl)s2)cc(N2CCN(CCCNC(=O)COc3cccc4c3C(=O)N(C3CCC(=O)NC3=O)C4=O)CC2)n1 (stereo not drawn)	Unstable	8	Impermeable	13	13	IC50 [10]: 1030 nM; Activity [11]: inactive; CC50 (KOPTK1 [12]): 10 nM
O=C(O)COc1ccc(N2CCC(=O)NC2=O)cc1	–	–	–	–	–	Activity (KOPTK1 [12]): inactive
Cc1nc(Nc2ncc(C(=O)Nc3c(C)cccc3Cl)s2)cc(N2CCN(CCCNC(=O)COc3ccc(C4CCC(=O)NC4=O)cc3)CC2)n1 (stereo not drawn)	Unstable	0.24	Impermeable	6	> 48	–
Cc1nc(Nc2ncc(C(=O)Nc3c(C)cccc3Cl)s2)cc(N2CCN(CCCNC(=O)COc3ccc(N4CCC(=O)NC4=O)cc3)CC2)n1	Unstable	28	Impermeable	15	> 48	Emax [3]: 66%; DC50 [14]: 8 nM; Activity [4]: inactive; Activity [5]: inactive; Activity [6]: inactive; CC50 (KOPTK1 [12]): 0.005 nM
O=C1CCN(c2ccc(N3CCNCC3)cc2)C(=O)N1	–	–	–	–	–	Activity (KOPTK1 [12]): inactive
